The source of these data is ChEMBL document CHEMBL4840305, “Structure-guided design and development of novel N-phenylpyrimidin-2-amine derivatives as potential c-Met inhibitors” (Eur J Med Chem, 2021).

One data set deals with CAKI-1. The experiment in a line: cells. The note with it: Homo sapiens.
The subject of a further data set is HepG2. The data set can be described thus: cells. The note with it: Homo sapiens.
A further data set concerns PANC-1. The experiment in a line: cells. The note with it: Homo sapiens.
The test system of another data set is HCT-116. The data set can be described thus: cells. The note with it: Homo sapiens.
In a further data set the test system is PC-3. The data set can be described thus: cells. The settings on record: Homo sapiens.
Data set [1] deals with Hepatocyte growth factor receptor (Homo sapiens, UniProt P08581). The data set can be described thus: Inhibition of c-MET kinase (unknown origin) using poly(Glu:Tyr)(4:1) as substrate by ELISA. (In general: In an ELISA, binding on a coated surface is turned into a signal by an enzyme label.)
Hepatocyte growth factor receptor, sequence (P08581 whole entry): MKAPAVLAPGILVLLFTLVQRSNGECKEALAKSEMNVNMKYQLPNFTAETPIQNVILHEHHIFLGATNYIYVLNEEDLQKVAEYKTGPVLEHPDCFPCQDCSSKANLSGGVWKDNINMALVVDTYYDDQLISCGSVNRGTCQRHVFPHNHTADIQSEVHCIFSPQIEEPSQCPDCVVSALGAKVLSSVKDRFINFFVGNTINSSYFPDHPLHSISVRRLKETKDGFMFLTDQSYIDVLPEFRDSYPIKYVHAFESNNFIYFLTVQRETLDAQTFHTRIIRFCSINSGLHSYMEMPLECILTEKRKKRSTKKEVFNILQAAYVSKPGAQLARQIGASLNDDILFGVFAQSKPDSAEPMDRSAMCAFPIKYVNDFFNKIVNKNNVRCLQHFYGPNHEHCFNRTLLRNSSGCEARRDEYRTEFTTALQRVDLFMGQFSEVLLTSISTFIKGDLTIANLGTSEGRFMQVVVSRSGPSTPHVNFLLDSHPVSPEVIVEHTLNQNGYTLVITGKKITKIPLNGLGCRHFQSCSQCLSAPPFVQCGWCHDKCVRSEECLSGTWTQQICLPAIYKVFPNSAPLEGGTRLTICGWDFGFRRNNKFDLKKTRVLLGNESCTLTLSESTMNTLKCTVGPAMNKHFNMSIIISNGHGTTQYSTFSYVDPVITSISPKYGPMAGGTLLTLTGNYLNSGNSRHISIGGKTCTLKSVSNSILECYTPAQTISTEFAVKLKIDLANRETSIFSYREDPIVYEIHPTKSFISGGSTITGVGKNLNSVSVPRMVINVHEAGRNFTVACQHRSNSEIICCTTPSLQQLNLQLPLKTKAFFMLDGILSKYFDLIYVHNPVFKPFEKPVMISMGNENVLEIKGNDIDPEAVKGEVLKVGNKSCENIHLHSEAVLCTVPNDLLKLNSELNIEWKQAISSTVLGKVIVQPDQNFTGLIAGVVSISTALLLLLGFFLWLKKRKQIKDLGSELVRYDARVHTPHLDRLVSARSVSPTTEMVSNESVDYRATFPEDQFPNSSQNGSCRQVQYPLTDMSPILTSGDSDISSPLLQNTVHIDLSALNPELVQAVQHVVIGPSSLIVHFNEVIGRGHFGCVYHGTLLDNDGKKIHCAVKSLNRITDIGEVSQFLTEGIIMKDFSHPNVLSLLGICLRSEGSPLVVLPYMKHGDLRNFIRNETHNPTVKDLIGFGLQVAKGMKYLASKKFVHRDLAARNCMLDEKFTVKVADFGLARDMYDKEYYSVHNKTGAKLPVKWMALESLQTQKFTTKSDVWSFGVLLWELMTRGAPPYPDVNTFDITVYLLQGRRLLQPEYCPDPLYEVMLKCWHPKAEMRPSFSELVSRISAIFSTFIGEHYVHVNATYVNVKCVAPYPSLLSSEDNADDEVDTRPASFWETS
Data set [2] in a line: AUC(0 to t) in Sprague-Dawley rat at 4 mg/kg, iv by LC-MS/MS analysis. It is filed as ADME, organism-based. Set-up: dose 4 mg/kg. The note with it: in vivo. In short, it runs like this: (§1)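 Male SD rats were used. Compound concentrations in plasma were measured by LC/MS/MS. The oral arm was dosed at 20 mg/kg.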
Data set [3] is described as follows: Acute toxicity in ICR mouse assessed as abnormalities in heart at 600 to 1200 mg/kg, po administered as single dose and measured on day 14. Format: organism-based. The settings on record: in vivo, 336 h, dose 600-1200 mg/kg, time 14 day.
The nature of data set [4]: Apparent clearance during terminal phase in Sprague-Dawley rat at 4 mg/kg, iv by LC-MS/MS analysis. Format: ADME, organism-based. The settings on record: in vivo. A digest of the protocol: as §1
Data set [5] is described as follows: Cmax in Sprague-Dawley rat at 20 mg/kg, po by LC-MS/MS analysis. Format: ADME, organism-based. Further details: route oral, dose 20 mg/kg. The note with it: in vivo. In short, it runs like this:
as §1

Data set [6] is described as follows: Acute toxicity in ICR mouse assessed as abnormalities in kidneys at 600 to 1200 mg/kg, po administered as single dose and measured on day 14. Format: organism-based. The settings on record: in vivo, 336 h, dose 600-1200 mg/kg, time 14 day.
Data set [7] is described as follows: Half life in Sprague-Dawley rat at 20 mg/kg, po by LC-MS/MS analysis. Format: ADME, organism-based. The note with it: in vivo. A digest of the protocol: as §1
A short description of data set [8]: Acute toxicity in ICR mouse assessed as animal survival at 1200 mg/kg, po measured on day 14 (reference value: 100%). It is filed as organism-based. The note with it: in vivo, time 14 day.
The nature of data set [9]: Apparent clearance during terminal phase in Sprague-Dawley rat at 20 mg/kg, po by LC-MS/MS analysis. The settings on record: in vivo, read-out: CLz/F (converted). Format: ADME, organism-based. A digest of the protocol: as §1
Data set [10] in a line: Acute toxicity in ICR mouse assessed as animal survival at 1000 mg/kg, po measured on day 14 (reference value: 100%). Format: organism-based. The note with it: in vivo, time 14 day.
Data set [11] can be described thus: Cmax in Sprague-Dawley rat at 4 mg/kg, iv by LC-MS/MS analysis. Format: ADME, organism-based. Further details: route intravenous, dose 4 mg/kg. The note with it: in vivo. A digest of the protocol: as §1
Data set [12] can be described thus: Oral bioavailability in Sprague-Dawley rat at 20 mg/kg by LC-MS/MS analysis. It is filed as ADME, organism-based. The note with it: in vivo. A digest of the protocol:
as §1

The nature of data set [13]: AUC(0 to t) in Sprague-Dawley rat at 20 mg/kg, po by LC-MS/MS analysis. Format: ADME, organism-based. Further details: dose 20 mg/kg. The settings on record: in vivo.
Data set [14] is described as follows: Acute toxicity in ICR mouse assessed as animal survival at 2000 mg/kg, po measured on day 14 (reference value: 100%). It is filed as organism-based. The note with it: in vivo, time 14 day.
The nature of data set [15]: Acute toxicity in ICR mouse assessed as animal survival at 1500 mg/kg, po measured on day 14 (reference value: 100%). Format: organism-based. The settings on record: in vivo, time 14 day.
Data set [16] can be described thus: Half life in Sprague-Dawley rat at 4 mg/kg, iv by LC-MS/MS analysis. It is filed as ADME, organism-based. The settings on record: in vivo. A digest of the protocol: as §1
A short description of data set [17]: Acute toxicity in ICR mouse assessed as abnormalities in liver at 600 to 1200 mg/kg, po administered as single dose and measured on day 14. The settings on record: in vivo, 336 h, dose 600-1200 mg/kg, time 14 day. It is filed as organism-based.
Data set [18] can be described thus: Acute toxicity in ICR mouse assessed as animal survival at 600 mg/kg, po measured on day 14 (reference value: 100%). The settings on record: in vivo, time 14 day. Format: organism-based.
Data set [19] addresses Voltage-gated inwardly rectifying potassium channel KCNH2 (Homo sapiens, UniProt Q12809). The experiment in a line: Inhibition of human ERG.
Data set [20] is described as follows: Acute toxicity in ICR mouse assessed as animal survival at 800 mg/kg, po measured on day 14 (reference value: 100%). It is filed as organism-based. The settings on record: in vivo, time 14 day.
Data set [21] can be described thus: Tmax in Sprague-Dawley rat at 20 mg/kg, po by LC-MS/MS analysis. It is filed as ADME, organism-based. The settings on record: in vivo. A digest of the protocol: as §1

One may read the IC50 as the concentration that gives 50% inhibition. As a reminder, the AUC(0-t) is the area under the concentration-time curve up to a stated or last time point. Broadly, the Cmax is the maximum level reached in the sampled fluid or tissue. The half-life is the time needed for the level to fall by half in the phase considered. Read a high half-life as slow loss. As a reminder, the bioavailability is dose-corrected exposure relative to a reference, in per cent. Lower therefore signals poor availability. A word on the Tmax: it is the time at which the peak concentration occurs.

Bounds are passed on as bounds.

Voltage-gated inwardly rectifying potassium channel KCNH2, sequence (Q12809 whole entry): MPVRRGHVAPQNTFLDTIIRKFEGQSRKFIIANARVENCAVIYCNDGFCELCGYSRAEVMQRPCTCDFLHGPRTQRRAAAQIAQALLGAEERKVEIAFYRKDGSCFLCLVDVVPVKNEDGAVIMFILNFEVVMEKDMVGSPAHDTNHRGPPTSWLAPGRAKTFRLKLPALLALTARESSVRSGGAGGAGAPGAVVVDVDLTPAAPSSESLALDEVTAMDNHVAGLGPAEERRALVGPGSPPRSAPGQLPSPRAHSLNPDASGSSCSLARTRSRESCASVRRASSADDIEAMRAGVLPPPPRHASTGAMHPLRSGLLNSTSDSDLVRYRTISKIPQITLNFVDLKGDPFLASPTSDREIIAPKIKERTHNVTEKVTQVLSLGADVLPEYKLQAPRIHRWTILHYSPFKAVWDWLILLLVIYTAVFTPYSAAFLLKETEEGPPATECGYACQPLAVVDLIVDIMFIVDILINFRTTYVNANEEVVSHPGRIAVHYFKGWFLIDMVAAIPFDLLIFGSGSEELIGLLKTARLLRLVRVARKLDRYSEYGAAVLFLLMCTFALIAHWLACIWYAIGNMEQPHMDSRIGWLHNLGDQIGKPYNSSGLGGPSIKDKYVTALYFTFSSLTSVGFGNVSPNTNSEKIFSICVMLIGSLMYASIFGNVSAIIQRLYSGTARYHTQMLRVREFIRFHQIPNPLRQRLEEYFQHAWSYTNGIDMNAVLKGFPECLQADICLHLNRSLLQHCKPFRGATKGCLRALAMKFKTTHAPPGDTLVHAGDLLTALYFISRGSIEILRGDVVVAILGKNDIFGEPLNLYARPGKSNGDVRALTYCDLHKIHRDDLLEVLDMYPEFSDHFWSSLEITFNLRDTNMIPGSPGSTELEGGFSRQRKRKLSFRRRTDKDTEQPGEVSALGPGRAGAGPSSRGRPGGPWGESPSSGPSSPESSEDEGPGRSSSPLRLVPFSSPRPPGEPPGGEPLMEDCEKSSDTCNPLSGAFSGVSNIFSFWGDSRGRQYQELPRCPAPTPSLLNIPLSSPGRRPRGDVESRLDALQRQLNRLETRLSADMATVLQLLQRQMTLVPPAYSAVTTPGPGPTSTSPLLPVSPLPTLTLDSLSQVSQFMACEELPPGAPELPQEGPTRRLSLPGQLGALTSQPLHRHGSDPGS

On to `O=C(Nc1ccc(F)cc1)C1(C(=O)Nc2ccc(Oc3cc(Nc4cccc(N5CCOCC5)c4)ncn3)c(F)c2)CC1`, for which the IC50 in the data set on CAKI-1 is 2690 nM; with HepG2, 5970 nM; in the data set on PANC-1, 5530 nM; in the data set on HCT-116, 7990 nM; in the data set with PC-3 it was 4710 nM.

For `CN1CCN(c2cccc(Nc3nccc(Oc4ccc(NC(=O)C5(C(=O)Nc6ccc(F)cc6)CC5)cc4)n3)c2)CC1`, the IC50 with CAKI-1 stood at 1630 nM; with HepG2 it was 1730 nM; with PANC-1 it was 3160 nM; in the data set with HCT-116 it was 2020 nM; in the data set on PC-3, 2250 nM.

`COC(=O)c1ccc(Nc2nccc(Oc3ccc(NC(=O)C4(C(=O)Nc5ccc(F)cc5)CC4)cc3)n2)c(OC)c1` registered an IC50 in data set [1] above 2000 nM.

For `O=C(Nc1ccc(F)cc1)C1(C(=O)Nc2ccc(Oc3ccnc(Nc4cccc(N5CCOCC5)c4)n3)c(F)c2)CC1`, the IC50 in the data set with CAKI-1 came out at 2920 nM; in the data set on HepG2, 2210 nM; with PANC-1, 3400 nM; in the data set with HCT-116 it was 3150 nM; in the data set with PC-3 it was 2340 nM.

Consider `O=C(Nc1ccc(F)cc1)C1(C(=O)Nc2ccc(Oc3ccnc(Nc4cccc(N5CCOCC5)c4)c3)cc2)CC1`, for which the IC50 with CAKI-1 was 2590 nM; in the data set on HepG2 it was 4860 nM; in the data set with PANC-1, 4010 nM; with HCT-116, 4790 nM; in the data set with PC-3 it was 3300 nM.

Compound `COC(=O)c1ccc(Nc2nccc(Oc3ccc(NC(=O)C4(C(=O)Nc5ccc(F)cc5)CC4)cc3)n2)nc1` yielded an IC50 in data set [1] above 2000 nM.

In the case of `CNC(=O)c1cccc(Nc2nccc(Oc3ccc(NC(=O)C4(C(=O)Nc5ccc(F)cc5)CC4)cc3)n2)c1`, the IC50 in the data set on CAKI-1 came to 3310 nM; with HepG2 it was 7010 nM; in the data set on PANC-1, 2850 nM; in the data set on HCT-116, 3560 nM; in the data set on PC-3 it was 1930 nM.

On to `O=C(Nc1ccc(F)cc1)c1ccccc1Nc1ccc(Oc2ccnc(Nc3cccc(CN4CCOCC4)c3)n2)cc1`, for which the IC50 in data set [1] was above 1000 nM.

As to `O=C(Nc1ccc(F)cc1)c1ccccc1Nc1ccc(Oc2ccnc(Nc3cccc(N4CCOCC4)c3)n2)cc1`, the IC50 in [1] is above 1000 nM.

For the compound `Cc1c(C(=O)Nc2ccc(Oc3ccnc(Nc4cccc(N5CCOCC5)c4)n3)c(F)c2)c(=O)n(-c2ccccc2)n1C`, the IC50 in the data set on CAKI-1 turned out to be 1880 nM; in the data set with HepG2, 2100 nM; in the data set with PANC-1, 2000 nM; in the data set with HCT-116, 2340 nM; in the data set with PC-3, 1800 nM.

In the case of `Cc1c(C(=O)Nc2ccc(Oc3ccnc(Nc4cccc(N5CCOCC5)c4)n3)cc2)c(=O)n(-c2ccccc2)n1C`, the figures for the AUC(0-t) in data set [2] and in data set [13] were 8220 ng·h/mL and 19000 ng·h/mL, respectively. The Activity result in [3], in data set [6] and in data set [17] was “Non-Toxic” in each case. Moreover, the IC50 in the data set on CAKI-1 was 530 nM; in the data set with HepG2, 1340 nM; with PANC-1 it was 1010 nM; with HCT-116, 1370 nM; in the data set on PC-3, 1340 nM; in [19], above 40000 nM. Besides, the CLz/F in [4] was determined as 6.83 mL/min/kg. Besides, the figures for the Cmax in data set [5] and in data set [11] were 3050 ng/mL and 2470 ng/mL, respectively. Besides, the half-life was 9.04 h in [7] and 8.9 h in data set [16]. The survival at 336 h worked out at 100% in data set [8]; 100% in data set [10]; 0% in data set [14]; 70% in data set [15]; 100% in data set [18]; 100% in data set [20]. Moreover, in data set [9], the CL/F was 11 mL/min/kg. For the same compound, in [12], the bioavailability turned out to be 59.3%. The Tmax in data set [21] was 6 h.

For the compound `O=C(Nc1ccc(F)cc1)C1(C(=O)Nc2ccc(Oc3ccnc(Nc4cccc(N5CCOCC5)c4)n3)cc2)CC1`, the IC50 in the data set on CAKI-1 was determined as 3900 nM; with HepG2 it was 3570 nM; in the data set on PANC-1, 6670 nM; with HCT-116, 4200 nM; in the data set with PC-3 it was 2650 nM.

Consider `O=C(Nc1ccc(Oc2ccnc(Nc3cccc(N4CCOCC4)c3)n2)cc1)c1ccccc1Nc1ccc(F)cc1`, for which the IC50 in data set [1] is above 1000 nM.

Consider `O=C1CCCc2cc(Nc3nccc(Oc4ccc(NC(=O)C5(C(=O)Nc6ccc(F)cc6)CC5)cc4)n3)ccc2N1`, for which the IC50 in the data set on CAKI-1 is 1470 nM; with HepG2, 3240 nM; in the data set with PANC-1, 3280 nM; with HCT-116, 3140 nM; in the data set on PC-3, 2600 nM.

`O=C(Nc1ccc(Oc2ccnc(Nc3cccc(CN4CCOCC4)c3)n2)cc1)c1ccccc1Nc1ccc(F)cc1` yielded an IC50 in data set [1] above 1000 nM.

With `COc1cc(C(=O)NCC2CC2)ccc1Nc1nccc(Oc2ccc(NC(=O)C3(C(=O)Nc4ccc(F)cc4)CC3)cc2)n1`, the IC50 in data set [1] is above 2000 nM.

As for `COc1cc2nccc(Oc3ccc(NC(=O)C4(C(=O)Nc5ccc(F)cc5)CC4)cc3)c2cc1OC` [CABOZANTINIB], the IC50 in [19] was above 30000 nM.
